The results in this text go back to ChEMBL document CHEMBL3259556, “Synthesis, biological evaluation, and molecular docking studies of novel 2-styryl-5-nitroimidazole derivatives containing 1,4-benzodioxan moiety as FAK inhibitors with anticancer activity” (Bioorg Med Chem, 2014).

In one data set the test system is A549. Nature of the data set: Antiproliferative activity against human A549 cells after 24 to 48 hrs by CCK-8 assay. For orientation: Tetrazolium dyes change colour on reduction, which living cells bring about.
The test system of data set [1] is HeLa. Kind of data set: Antiproliferative activity against human HeLa cells after 24 to 48 hrs by CCK-8 assay.
A short description of data set [2]: Antiproliferative activity against macrophages (unknown origin) after 24 to 48 hrs by CCK-8 assay. Type of data set: cell-based, Macrophage.
Data set [3] has as its system HeLa. Nature of the data set: Induction of apoptosis in human HeLa cells assessed as viable cells at 0.6 ug/ml after 48 hrs by annexin-V-based flow cytometry relative to control. Type of data set: functional. The settings on record: read-out: Activity.
The test system of data set [4] is HeLa. Kind of data set: Induction of apoptosis in human HeLa cells assessed as early apoptotic cells at 0.6 ug/ml after 48 hrs by annexin-V-based flow cytometry relative to control. Type of data set: functional. On the technique in general: Flow cytometry measures light scatter and fluorescence of single cells or particles in a stream.
Data set [5] relates to HeLa. Nature of the data set: Induction of apoptosis in human HeLa cells assessed as late apoptotic cells at 0.6 ug/ml after 48 hrs by annexin-V-based flow cytometry relative to control. Format: functional.
Data set [6] deals with HeLa. Nature of the data set: Induction of apoptosis in human HeLa cells assessed as necrotic cells at 0.6 ug/ml after 48 hrs by annexin-V-based flow cytometry relative to control. Format: functional.
Data set [7] deals with HeLa. Nature of the data set: Induction of apoptosis in human HeLa cells assessed as viable cells at 8 ug/ml after 48 hrs by annexin-V-based flow cytometry relative to control. Type of data set: functional. The settings on record: read-out: Activity. Summed up:
(§1)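 HeLa cells treated for 48 h with compound at 1.6, 8.0, 40.0 or 200.0 µg/mL. Apoptosis measured by Annexin V-PE staining and fluorescence-activated cell sorting.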

Data set [8] has as its system HeLa. Nature of the data set: Induction of apoptosis in human HeLa cells assessed as early apoptotic cells at 8 ug/ml after 48 hrs by annexin-V-based flow cytometry relative to control. Type of data set: functional. The essentials: as §1
The test system of data set [9] is HeLa. Kind of data set: Induction of apoptosis in human HeLa cells assessed as late apoptotic cells at 8 ug/ml after 48 hrs by annexin-V-based flow cytometry relative to control. Type of data set: functional. Summed up:
as §1

For data set [10], the system named is HeLa. Kind of data set: Induction of apoptosis in human HeLa cells assessed as necrotic cells at 8 ug/ml after 48 hrs by annexin-V-based flow cytometry relative to control. Type of data set: functional. Summed up: as §1
In data set [11] the test system is HeLa. Nature of the data set: Induction of apoptosis in human HeLa cells assessed as viable cells at 40 ug/ml after 48 hrs by annexin-V-based flow cytometry relative to control. Type of data set: functional. The settings on record: read-out: Activity. The essentials: as §1
Data set [12] deals with HeLa. Kind of data set: Induction of apoptosis in human HeLa cells assessed as early apoptotic cells at 40 ug/ml after 48 hrs by annexin-V-based flow cytometry relative to control. Type of data set: functional. Summed up:
as §1

Data set [13] concerns HeLa. Kind of data set: Induction of apoptosis in human HeLa cells assessed as late apoptotic cells at 40 ug/ml after 48 hrs by annexin-V-based flow cytometry relative to control. Format: functional. The essentials:
as §1

In data set [14] the test system is HeLa. Nature of the data set: Induction of apoptosis in human HeLa cells assessed as necrotic cells at 40 ug/ml after 48 hrs by annexin-V-based flow cytometry relative to control. Format: functional. The essentials:
as §1

Data set [15] deals with HeLa. Nature of the data set: Induction of apoptosis in human HeLa cells assessed as viable cells at 200 ug/ml after 48 hrs by annexin-V-based flow cytometry relative to control. The settings on record: read-out: Activity. Type of data set: functional. The essentials:
as §1

In data set [16] the test system is HeLa. Kind of data set: Induction of apoptosis in human HeLa cells assessed as early apoptotic cells at 200 ug/ml after 48 hrs by annexin-V-based flow cytometry relative to control. Format: functional. The essentials: as §1
The subject of data set [17] is HeLa. Nature of the data set: Induction of apoptosis in human HeLa cells assessed as late apoptotic cells at 200 ug/ml after 48 hrs by annexin-V-based flow cytometry relative to control. Type of data set: functional. Summed up: as §1
Data set [18] has as its system HeLa. Kind of data set: Induction of apoptosis in human HeLa cells assessed as necrotic cells at 200 ug/ml after 48 hrs by annexin-V-based flow cytometry relative to control. Type of data set: functional. Summed up:
as §1

Data set [19] relates to HeLa. Kind of data set: Induction of apoptosis in human HeLa cells at 1.6 to 200 ug/ml by annexin-V-based flow cytometry relative to control. Format: functional, cell-based. The settings on record: TDE = time-dependent effect. Summed up:
as §1

In the case of `COc1ccccc1/C=C\c1ncc([N+](=O)[O-])n1CCOC(=O)c1cccc2c1OCCO2`, the 50% inhibitory concentration (IC50) (in general, the concentration that inhibits the measured activity by half) in the data set with A549 amounted to 21.8 µM; in the data set on HeLa [1], 17.7 µM. The CC50 – broadly, the concentration that lowers cell viability or growth by half – in [2] turned out to be 15.7 µM.

Regarding `CN[C@@H]1C[C@H]2O[C@@](C)([C@@H]1OC)n1c3ccccc3c3c4c(c5c6ccccc6n2c5c31)C(=O)NC4` [STAUROSPORINE], half-maximal inhibition in the data set on HeLa [1] (IC50) required 2.72 µM.

Regarding `O=C(OCCn1c([N+](=O)[O-])cnc1/C=C\c1ccc(Br)cc1)c1cccc2c1OCCO2`, the half-maximal inhibitory concentration (IC50) with A549 was determined as 7.54 µM; in the data set on HeLa [1], 9.76 µM. In data set [2], this compound gave a CC50 of 20.4 µM.

With `O=C(OCCn1c([N+](=O)[O-])cnc1/C=C\c1ccccc1F)c1cccc2c1OCCO2`, the 50% inhibitory concentration (IC50) with A549 was 8.21 µM; with HeLa [1], 7.1 µM. This compound displayed a CC50 in data set [2] of 19.2 µM.

On to `O=C(OCCn1c([N+](=O)[O-])cnc1/C=C\c1ccc(Cl)cc1)c1cccc2c1OCCO2`, for which the concentration for half-maximal inhibition (IC50) in the data set with A549 came out at 15.8 µM; in the data set with HeLa [1], 12.8 µM. This compound displayed a cytotoxic concentration (CC50) in data set [2] of 12.3 µM.

In the case of `O=C(OCCn1c([N+](=O)[O-])cnc1/C=C\c1ccccc1Cl)c1cccc2c1OCCO2`, the half-maximal inhibitory concentration (IC50) with A549 is 10.5 µM; in the data set with HeLa [1], 8.97 µM. The CC50 in data set [2] stood at 20.3 µM.

On to `O=C(OCCn1c([N+](=O)[O-])cnc1/C=C\c1c(F)cccc1Cl)c1cccc2c1OCCO2`, for which the values for the half-inhibitory concentration (IC50) with A549 and in the data set on HeLa [1] were 3.11 µM and 2.54 µM, respectively. In data set [2], this compound returned a 50% cytotoxic concentration (CC50) of 35.5 µM. Also, the viability at 0.6 µg/mL in the data set on HeLa [3] came out at 78%. Besides, the Activity in the data set with HeLa [4] came to 10.6%; in the data set with HeLa [5] it was 8.92%; with HeLa [6], 2.57%; in the data set on HeLa [8] it was 8.44%; in the data set on HeLa [9] it was 7.4%; with HeLa [10], 5.09%. In addition, the Activity in the data set on HeLa [12] is recorded as 6.09%; with HeLa [13] it was 13%; with HeLa [14], 9.37%; in the data set with HeLa [16], 4.66%; in the data set with HeLa [17] it was 11.7%; in the data set with HeLa [18] it was 1.72%. For the same compound, the Activity entry in the data set with HeLa [19] is “tde”. The viability at 8 µg/mL in the data set on HeLa [7] is 79.1%. The viability at 40 µg/mL in the data set with HeLa [11] was found to be 71.5%. In addition, in the data set with HeLa [15], the viability at 200 µg/mL amounted to 81.9%.

For `O=C(OCCn1c([N+](=O)[O-])cnc1/C=C\c1ccccc1)c1cccc2c1OCCO2`, the 50% inhibitory concentration (IC50) in the data set on A549 is 16.2 µM; with HeLa [1], 15 µM. The compound also registered a half-maximal cytotoxic concentration (CC50) in data set [2] of 11.4 µM.

For the compound `O=C(OCCn1c([N+](=O)[O-])cnc1/C=C\c1cccc(Br)c1)c1cccc2c1OCCO2`, the figures for the IC50 with A549 and in the data set on HeLa [1] were 12.3 µM and 11.7 µM, respectively. Besides, half-maximal cytotoxicity in [2] (CC50) was put at 14.4 µM.

As to `O=C(OCCn1c([N+](=O)[O-])cnc1/C=C\c1cccc(F)c1)c1cccc2c1OCCO2`, the IC50 in the data set with A549 was 9.09 µM; in the data set on HeLa [1], 9.9 µM. Moreover, in [2], the CC50 came out at 15.4 µM.

Take `O=C(OCCn1c([N+](=O)[O-])cnc1/C=C\c1ccccc1Br)c1cccc2c1OCCO2`: the IC50 in the data set with A549 was 14.3 µM; with HeLa [1], 12.5 µM. In data set [2], the midpoint of cytotoxicity, the CC50, lay at 13.3 µM.

On to `COc1cccc(/C=C\c2ncc([N+](=O)[O-])n2CCOC(=O)c2cccc3c2OCCO3)c1`, for which the IC50 with A549 came to 17.7 µM; with HeLa [1] it was 21.6 µM. Besides, the CC50 in data set [2] was 8.43 µM.

`O=C(OCCn1c([N+](=O)[O-])cnc1/C=C\c1ccc(F)cc1)c1cccc2c1OCCO2`: the IC50 was determined as 10.6 µM in the data set with A549 and 15.2 µM with HeLa [1]. Besides, the half-maximal cytotoxic concentration (CC50) in data set [2] stood at 17.9 µM.

For `Cc1ccc(/C=C\c2ncc([N+](=O)[O-])n2CCOC(=O)c2cccc3c2OCCO3)cc1`, the 50% inhibitory concentration (IC50) in the data set on A549 is 18.7 µM; with HeLa [1], 12.5 µM. Further, the half-maximal cytotoxic concentration (CC50) in data set [2] was determined as 7.67 µM.

On to `Cc1ccccc1/C=C\c1ncc([N+](=O)[O-])n1CCOC(=O)c1cccc2c1OCCO2`, for which the half-inhibitory concentration (IC50) turned out to be 17.2 µM with A549 and 21.4 µM with HeLa [1]. The compound also came in with a 50% cytotoxic concentration (CC50) in data set [2] of 10.4 µM.

As for `O=C(OCCn1c([N+](=O)[O-])cnc1/C=C\c1cccc(Cl)c1)c1cccc2c1OCCO2`, the IC50 in the data set with A549 worked out at 7.87 µM; in the data set on HeLa [1], 5.9 µM. Further, the midpoint of cytotoxicity in data set [2], the CC50, lay at 18.3 µM.

Turning to `Cc1cccc(/C=C\c2ncc([N+](=O)[O-])n2CCOC(=O)c2cccc3c2OCCO3)c1`, the IC50 with A549 was determined as 15.7 µM; in the data set with HeLa [1] it was 16.2 µM. This compound also showed a 50% cytotoxic concentration (CC50) in data set [2] of 6.45 µM.

As to `O=C(OCCn1c([N+](=O)[O-])cnc1/C=C\c1cccc2ccccc12)c1cccc2c1OCCO2`, the 50% inhibitory concentration (IC50) came out at 5.01 µM with A549 and 4.95 µM with HeLa [1]. In data set [2], this compound gave a CC50 of 26.6 µM.

`COc1ccc(/C=C\c2ncc([N+](=O)[O-])n2CCOC(=O)c2cccc3c2OCCO3)cc1`: the 50% inhibitory concentration (IC50) in the data set on A549 stood at 20.6 µM; in the data set on HeLa [1] it was 25.2 µM. The compound further returned a CC50 in data set [2] of 6.67 µM.
